Rows were chosen to be rich in hits. Some 3.1% of all compounds tested hit in one or more screens of this group.
GalR3 antag: GalR3 antagonists in HEK293 cells, primary screen, cell-based, fluorescence readout | 360,000 tested, 0.44% active | HEK293 GalR3-CNG cAMP membrane potential fluorescence; galR3 body fused to GalR1 C-terminus | Galanin receptor type 3 (Homo sapiens), O60755 | inhibition, % at 3 µM;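 active means inhibition above the screen-wide average plus 3 SD, cut at about 13% in these data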;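 further: forskolin and galanin both at EC90 stimulate the cells; cAMP rise reported by CNG channel membrane potential dye signal; 0% = forskolin plus galanin with DMSO and 100% = forskolin alone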
Target sequence (O60755 1-299 limits assumed): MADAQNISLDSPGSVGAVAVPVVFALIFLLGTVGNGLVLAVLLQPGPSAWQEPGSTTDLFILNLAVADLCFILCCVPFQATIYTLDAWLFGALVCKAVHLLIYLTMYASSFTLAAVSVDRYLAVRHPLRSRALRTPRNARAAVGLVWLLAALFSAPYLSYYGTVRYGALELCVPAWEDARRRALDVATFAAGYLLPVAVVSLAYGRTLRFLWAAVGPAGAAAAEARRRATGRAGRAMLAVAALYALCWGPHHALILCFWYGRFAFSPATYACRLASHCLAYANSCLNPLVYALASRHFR
GPR7 antag: GPR7 receptor antagonists, primary screen, cell-based, fluorescence, single concentration | Neuropeptides B/W receptor type 1 (Homo sapiens), P48145 | GPR7-expressing cells, fluorescence antagonist assay | inhibition, % at 4.4 µM | 290,000 tested, 1.1% active | AID 1861, 2009; in the data active means inhibition above about 16%, passing the limit was not always enough;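 further: cells stimulated with the agonist NPW; 0% = agonist with vehicle and 100% = vehicle without agonist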
Target sequence (P48145 whole entry, looked up): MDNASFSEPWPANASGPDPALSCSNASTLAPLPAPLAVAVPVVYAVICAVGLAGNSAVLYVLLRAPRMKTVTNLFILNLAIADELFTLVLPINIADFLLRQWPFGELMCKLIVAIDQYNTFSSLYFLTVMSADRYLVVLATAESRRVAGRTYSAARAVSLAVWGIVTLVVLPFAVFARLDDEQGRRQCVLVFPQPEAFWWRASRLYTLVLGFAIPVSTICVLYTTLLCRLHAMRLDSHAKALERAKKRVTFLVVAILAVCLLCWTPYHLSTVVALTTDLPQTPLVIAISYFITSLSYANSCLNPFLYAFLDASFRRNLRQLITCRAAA
OX1R antag-1: OX1R (HCRTR1) antagonists, primary screen, fluorescence, CHO/OX1R cells, Fluo-8 calcium, orexin A | Orexin/Hypocretin receptor type 1 (Homo sapiens), O43613 | Fluo-8 calcium fluorescence | inhibition, % at 5 µM | 330,000 tested, 0.43% active;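 active means inhibition above its plate's threshold, mean inhibition of all tested compounds on the plate plus 3 SD, cut at about 37% in these data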;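 further: 0% = orexin A challenge wells and 100% = SB-334867-A antagonist wells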
OX1R antag-2: antagonists of human orexin 1 receptor (OX1R). Orexin/Hypocretin receptor type 1 (Homo sapiens), O43613. OX1R-expressing cells, FRET antagonist read-out. inhibition, % at 6.6 µM. 330,000 tested, 1.8% active. AID 485270, 2010; in the data active means inhibition mostly above about 38%, no sharp cut-off; inactive means mostly below about 40%;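 further: 0% = agonist challenge alone and 100% = reference antagonist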
CHO parental Ca: ATP-evoked calcium signal inhibitors, parental CHO, primary screen, counter-screen for OX1R antagonist project, cell-based, fluorescence, Fluo-8 calcium dye; 330,000 tested, 0.63% active; inhibition, % at 5.6 µM; parental CHO-K1, ATP-induced calcium, Fluo-8 fluorescence;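 active means inhibition above that plate's mean sample inhibition plus 3 SD, cut at about 26% in these data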;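 further: 0% = ATP-challenged DMSO wells and 100% = DMSO wells without ATP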
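Assay system: untransfected parental CHO cell line. Also added: ATP agonist challenge. Dosing: one dose, 5.6 µM nominal. Measured by: Fluo-8 fluorescence. Read-out: % inhibition. Benchmarks: ATP wells versus no-ATP DMSO wells. Repeats: no replicates.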
The depositor's hits bear a star; . = no result given.

SMILES	GalR3 antag	GPR7 antag	OX1R antag-1	OX1R antag-2	CHO parental Ca
CC(=O)Nc1ccc(C(=O)Nc2cccc(S(=O)(=O)N(C)c3ccccc3)c2)cc1	-7	.	-5	8	-19
COc1ccc(S(=O)(=O)N(CC(=O)O)c2ccccn2)cc1	-3	-2	-6	15	-6
Cc1cccc(NS(=O)(=O)c2nnc(NC(=O)c3ccc(C)c(C)c3)s2)c1	2	-2	23	52*	2
Cc1ccn2cc(-c3cccc([N+](=O)[O-])c3)nc2c1	-1	-7	-25	66*	-18
CCOC(=O)C1CCN(c2ncnc3c2oc2ccccc23)CC1	3	-2	19	62*	-9
FC(F)(F)c1ccncc1-c1nnnn1-c1ccc(Cl)cc1	-1	13	-4	14	-8
Cc1ccc(NC(=O)COc2ccc(Cl)cc2Cl)cc1S(=O)(=O)N1CCOCC1	-3	.	.	.	.
CCc1cccc2c(C(=O)Cn3nnc(-c4ccc(OC)c(OC)c4)n3)c[nH]c12	-2	-2	69*	45*	42*
Oc1c(Br)cc(/C=N/NC(=S)NCc2ccco2)cc1Br	-3	1	-2	37*	-5
Cc1ccc(NC(=S)NNC(=O)c2cccc([N+](=O)[O-])c2)cc1Cl	-3	-10	-15	40*	-15
COc1ccc(C2c3sc(=O)[nH]c3SC3C4CCC(C4)C23)cc1 (stereo not given)	-4	-15	-33	6	-8
O=C(Nc1nc(-c2cccs2)cs1)c1cc2ccccc2oc1=O	.	-5	.	.	.
CCCNC(=O)N[C@H]1C=C[C@H](CC(=O)NC2CCCCC2)O[C@@H]1CO	2	.	.	.	.
O=C(Nc1cccc(-c2cn3ccccc3n2)c1)c1cccc(Cl)c1	-3	-18	82*	93*	73*
CC(C)(C)c1ccc(NC(=O)COc2ccc(-n3ccnc3)cc2)cc1	-6	2	62*	38	44*
O=C(NCC(c1cccs1)N1CCOCC1)c1cc2ccccc2oc1=O (stereo not given)	3	.	3	26*	-22
Cc1ccccc1N1C(=O)c2ccccc2C1O (stereo not given)	-9	2	-39	2	5
CC(C)c1onc(C(=O)N2CCCCCC2)c1[N+](=O)[O-]	-6	-6	0	13	4
O=c1[nH]c(/C=C\c2cccnc2)c([N+](=O)[O-])c(=O)[nH]1	-8	-11	1	54*	5
O=C(CCNC(=O)C1CCN(S(=O)(=O)c2ccc(F)cc2)CC1)NC1CC1	-10	4	-17	6	-17
O=C(N=C1SC2CS(=O)(=O)CC2N1c1ccc(F)c(Cl)c1)C1CCCO1 (stereo not given)	-6	-4	-15	32	-3
O=C(NCCO)Nc1ccc2nc(-c3ccco3)c(-c3ccco3)nc2c1	.	-3	-116	100*	-8
COc1ccc(Br)c(C(=O)NCC2CCCCC2)c1	-11	1	-24	-2	-13
CCC(C)NC(=O)CN(C1CCCCC1)S(=O)(=O)c1ccc(F)cc1 (stereo not given)	-3	-2	-30	15	-10
COc1ccc(OC)c(-n2c(Cn3c(-c4ccccn4)nc4ccccc43)n[nH]c2=S)c1	-3	-5	4	59*	-13
SMILES	GalR3 antag	GPR7 antag	OX1R antag-1	OX1R antag-2	CHO parental Ca
O=C(NC(Cc1c[nH]c2ccccc12)C(=O)Nc1ccc(F)cc1)c1cccs1 (stereo not given)	2	-4	-12	8	-4
COc1ccc(-c2nnc(Nc3ccc(CC(N)=O)cc3)c3ccccc23)cc1	-1	-2	-15	21	-23
COc1ccc(NC(=O)C2CCCN2S(=O)(=O)c2ccc3c(c2)CC(C)N3C(C)=O)cc1OC (stereo not given)	0	17	-9	6	-20
COCCCn1c(=N)c(C(=O)NCC2CCCO2)cc2c(=O)n3cccc(C)c3nc21 (stereo not given)	-3	-1	0	64*	-8
CC(=O)O[C@@H](Cc1ccc(O)cc1)C(=O)CC(C)C	-4	.	.	.	.
COc1cccc2c1C(=O)c1c(O)c3c(c(O)c1C2=O)C[C@@](O)(C(=O)CO)C[C@@H]3O[C@H]1C[C@H](N)[C@@H](O)[C@H](C)O1	.	.	29	41*	19
O=C(NCC1CCCO1)c1ccc(NS(=O)(=O)c2cccc([N+](=O)[O-])c2)cc1 (stereo not given)	3	14	-6	28	-2
CSc1ccc(S(=O)(=O)NCC(=O)OCC(=O)NCC2CCCO2)cc1[N+](=O)[O-] (stereo not given)	5	.	3	56*	-13
CCC(=O)NS(=O)(=O)c1cccnc1Nc1ccccc1Cl	2	-13	-3	13	2
COc1ccc(S(=O)(=O)N2CCCCC2)cc1NC(=O)CCNC(=O)c1ccco1	-2	.	.	.	.
N#C/C(=N\Nc1ccc(Cl)c(Cl)c1)C(=O)C1CC1	2	-3	17	50*	25
COc1ccccc1OCC(=O)Nc1ccc(CSc2ccccc2)cc1C	-2	8	-15	21	30*
CN(C)C(=O)COC(=O)/C=C/c1ccccc1[N+](=O)[O-]	-3	0	-12	39*	3
C#CCOCCOCCOCCNc1nc(N2CCOCC2)nc(N2CCN(C(=O)[C@H](Cc3cc4ccccc4[nH]3)n3cc([C@@H](N)CC(C)C)nn3)CC2)n1	.	-18	3	9	-3
CCCCNc1c(-c2ccc(OC)c(SC3CCCCC3)c2)nc2ccc(C)cn12	-5	.	90*	32*	98*
CCOC(=O)c1ccc(NC(=S)N2CCSC2c2ccc(OC)cc2)cc1 (stereo not given)	-4	2	-17	7	-5
CC(C)CC(=O)NC(=S)Nc1ccc(NC(=O)c2ccco2)cc1	-1	4	-29	20	-1
CCC(C)(C(=O)NC1CCCC1)N(Cc1cccs1)C(=O)Cc1cccs1 (stereo not given)	-7	42*	-24	24	-8
CN(C)c1ccc2c(c1)Sc1cc(N(C)C)ccc1N2C(=O)c1ccccc1	-8	0	-6	33	38*
CC1=[N+](C)c2c(ccc3cccnc23)C1(C)C	24*	28*	.	.	.
Cc1cc(C)nc(NC(N)=NC2CCCCC2)n1	2	-4	-3	-3	6
COc1ccc(N(C)S(=O)(=O)c2cccc(C(=O)NC3CCCCCC3)c2)cc1	-4	43*	-29	19	-19
Cc1cc2c(cc1S(=O)(=O)N1CCN(c3ccc(Cl)cc3)CC1)OCCN2C	.	-2	-23	-7	2
Cc1cccc(C(=O)Nc2sc3c(c2C(=O)O)CCC3)c1	4	5	-4	9	-3
Cc1ccc(CCNC(=O)Cn2ccc3cc(S(=O)(=O)N4CCCC4)ccc32)cc1	1	4	22	56*	-19

Bioassay records: PubChem BioAssay, The Scripps Research Institute Molecular Screening Center
